Assay outcomes deposited in PubChem BioAssay by several laboratories.
TAG inh – reduces triacylglycerol accumulation in H9c2 cells; Nile Red lipid (TAG) fluorescence; cells loaded with 200 µM oleic acid; inhibition, % at 12.5 µM; hit rate 0.66% among 230,000; AID 651582;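 active = pattern-corrected inhibition of lipid staining of at least 50% with the nuclear-stain viability signal not falling by more than 50%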;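 also: 0% = DMSO wells and 100% = triacsin C control wells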
Hep lipid drop – hepatic lipid droplet formation modulation; AML12 mouse hepatocytes, oleate lipid droplets, BODIPY imaging; hit rate 0.4% among 240,000; inhibition, % at 6.5 µM;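 active = lipid droplet intensity inhibited by at least 50%, with more than 500 cells counted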
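Test system: AML12 hepatocytes (mouse); reagent: oleate loading, 100 µM; dosing: one dose, 6.5 µM compound; incubation: overnight exposure; signal: fluorescence imaging, 20x objective, two fields per well; read-out basis: % inhibition of corrected integrated BODIPY droplet signal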
PPC-1+TRAIL kill – kills PPC-1 cancer cells in the presence of TRAIL; PPC-1 cells + TRAIL, ATPLite viability luminescence; hit rate 0.41% among 220,000; cell killing (% activity), % at 4 µM or 5 µM;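 active = cell killing above 50% in the first pass at 4 µM, then a duplicate retest at 5 µM averaging 50% or more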;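 also: plate controls were cells with TRAIL plus DMSO for no effect and medium-only wells lacking cells for full effect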
STAT3 blocker – inhibitors of IL-6 induced STAT3 signaling. U3A cells, IL-6 STAT3-luciferase reporter, luminescence; host cell line lacks STAT1. inhibition, % at 5.5 µM. hit rate 0.89% among 190,000. AID 862;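 active = inhibition above the mean inhibition across all screened compounds plus 3 SD, cut at about 44% in these data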;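 also: 0% = DMSO only wells and 100% = 100 µM nifuroxazide control wells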
Platelet DG rel – platelet dense granule release activity. human platelet-rich plasma, SFLLRN dense granule ATP release, luminescence. inhibition, %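 (compounds screened at 7.5 µM in platelet-rich plasma)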. hit rate 0.22% among 300,000. AID 1663;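 active = mean replicate score, as percent of positive control, at or above 50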
STAT1 inh – reduces IFN-gamma driven STAT1 reporter signal; NIH 3T3 STAT1-luciferase reporter, luminescence; inhibition, % at 5.5 µM; hit rate 0.35% among 200,000; AID 920;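 active = inhibition above a set limit, the mean inhibition across all tested compounds plus 3 SD, cut at about 34% in these data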;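 also: 0% = IFN-gamma with DMSO and 100% = IFN-gamma with 300 µM nifuroxazide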
TAG conf – triacylglycerol accumulation inhibition, confirmation. H9c2 lipid accumulation, Nile Red fluorescence; cells loaded with 200 µM oleic acid. inhibition, % at 12.5 µM. shares compounds with TAG inh. hit rate 71% among 990;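 active = mean inhibition across replicates of 40% or more; inactive = mean inhibition below 40%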;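 also: plate controls were DMSO only wells for no effect and Triacsin C treated wells for full effect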
* marks the source's active call; other numbers are inactive results; ? = inconclusive; · = not tested or not shown; ! = not active in a repeat. Compounds with a hit are over-represented: about 1.5% of the library has one in this group of screens.

SMILES	TAG inh	Hep lipid drop	PPC-1+TRAIL kill	STAT3 blocker	Platelet DG rel	STAT1 inh	TAG conf
CCC1SC2=NC(C)=C(C(=O)OCC(C)C)C(/C=C/c3ccccc3OC)N2C1=O (stereo unspecified)	72*	·	14	-7	-1	-6	21
c1ccc(OCCn2cnc3ccccc32)cc1	·	-5	7	12	10	-7	·
O=C(/C=C/Sc1ccc(C(F)(F)F)cn1)c1ccccc1	50*	17	19	·	-2	·	45*
COc1ccccc1Oc1ccc(S(=O)(=O)N2CCOCC2)cc1S(=O)(=O)N1CCOCC1	·	-4	11	0	7	0	·
Cc1ccc(-c2nn(-c3ccccc3)cc2NC(=O)CCl)cc1	51*	15	28	10	-25	-12	80*
CC1CC(C)CN(c2ncnc3c2cnn3-c2ccc(Cl)cc2)C1 (stereo unspecified)	-4	-32	·	-1	12	-18	·
CCOc1ccc2nc(NC(=O)CN3CCC(n4nnc5cc(F)ccc54)CC3)sc2c1	58*	28	17	8	-2	-1	43*
Cc1ccc(S(=O)(=O)NC2CCCCCCC2)cc1	-4	3	·	·	3	·	·
COc1ccc(CNC(=O)C2CCN(c3nc(-c4ccccc4)nc4c3CCC4)CC2)cc1	52*	42	·	·	-11	·	41*
COc1ccc(NS(=O)(=O)c2cc(C)ccc2NC(=O)c2cc(C)oc2C)cc1	62*	-40	-12	-5	14	8	79*
O=C(N/N=C/c1c[nH]c2ccccc12)c1cccc([N+](=O)[O-])c1	·	-23	21	-30	-5	11	·
COC(=O)c1ccc(/C=C/c2c(-c3ccsc3)oc3ccc(N4CCOCC4)cc23)cc1	60*	·	·	·	3	·	54*
COCCOC(=O)c1[nH]c2c(c1C)C(=O)CC(c1cccs1)C2 (stereo unspecified)	44	?	0	11	10	11	·
CC(C)(COC(=O)c1ccccc1)N1CC2CCC(C1)O2	-4	·	·	·	·	·	·
O=[N+]([O-])c1ccc(Nc2nc(NC3CCCCC3)nc(N3CCCC3)n2)cc1	61*	14	22	16	2	12	82*
CCOc1cc(N2CCOCC2)c(OCC)cc1NC(=O)COC(=O)c1ccccc1OC(F)F	-10	·	·	·	·	·	·
COc1cccc(NC(=O)N2CCCC(C(=O)Nc3ccccc3OC)C2)c1 (stereo unspecified)	1	·	24	-2	-5	0	·
CCCNC(=O)c1cc(C2CCCCN2C(=O)c2cc(C(C)(C)C)nn2C)on1 (stereo unspecified)	-22	·	·	·	·	·	·
Cc1cc(N=Nc2ccccc2)cc(C)c1NC(=O)C(F)(F)F	1	·	·	·	·	·	·
Cn1nnnc1Sc1ncnc2scc(-c3ccc(-c4ccccc4)cc3)c12	59*	·	·	·	·	·	36
CC(C)(C)OC(=O)N(CCc1ccccc1)Cc1ccccc1OCc1cccc(NC(=O)/C=C/c2ccccc2)c1	53*	·	·	·	·	·	43*
CC(=O)Nc1cc(-c2ccsc2)cn2c(-c3ccc(F)cc3)cnc12	-9	·	·	·	·	·	·
COC(=O)c1sc2nc(C)cc(C)c2c1N	4	2	34	20	0	-18	·
CCOC(=O)c1ccc(NC(=O)Cn2nnc(-c3ccccc3)n2)cc1	2	·	5	9	1	4	·
COc1ccc(F)cc1-c1cc(C(=O)N2CCc3ccccc3C2)[nH]n1	4	·	·	·	·	·	·
SMILES	TAG inh	Hep lipid drop	PPC-1+TRAIL kill	STAT3 blocker	Platelet DG rel	STAT1 inh	TAG conf
C[C@H](O)C#Cc1ccc2c(c1)O[C@@H](CN(C)Cc1ccc(-c3ccccc3)cc1)[C@H](C)CN([C@@H](C)CO)S2(=O)=O	64*	·	·	·	·	·	66*
C=C1c2nc3ccccc3n2C=C(c2ccc(C)cc2)N1c1ccccc1	56*	·	·	·	·	·	80*
COc1ccc(NC(=O)N(C)[C@H]2C[C@H]3c4[nH]c5ccc(-c6cccc(C)c6)cc5c4CCN3C[C@H]2[C@H](C)O)cc1	46	·	·	·	·	·	·
CCOC(=O)c1c(C)nc2sc3c(=O)n(-c4ccc(C(C)=O)cc4)cnc3c2c1-c1ccc(OC)cc1	·	35	10	4	-4	4	·
C[C@@H]1CN([C@H](C)CO)C(=O)c2c(c3ccccc3n2C)-c2ccccc2CO[C@H]1CN(C)Cc1ccc(-c2ccccc2)cc1	84*	·	·	·	·	·	53*
Cc1cccc(C2c3[nH]c4ccccc4c3CCN2Cc2ccc(C)s2)n1 (stereo unspecified)	-5	-12	2	-43	14	3	·
COc1cccc(NC(=O)COc2ccc(Br)c(C)c2)c1	·	0	·	·	-2	·	·
Nc1cc2c(cc1Br)-c1ccccc1C2=NO	4	·	·	·	·	·	·
COc1cccc2c1C(=O)c1c(O)c3c(c(O)c1C2=O)C[C@@](O)(C(=O)CO)C[C@@H]3OC1CC(N)C(O)C(C)O1 (stereo partly specified)	36	·	·	·	·	·	·
Cn1c(=O)c2c(ncn2CC(=O)OCCCC(=O)c2ccc(Br)cc2)n(C)c1=O	5	·	·	·	·	·	·
COc1ccc(C(=O)Nc2ccc(Cl)cc2C(=O)NCc2ccco2)cc1	61*	-14	-16	20	-2	3	73*
Cc1ccc(-c2cccc(-c3cc(=O)oc4ccc(C(C)(C)C)cc34)c2)cc1	-56	·	·	·	·	·	·
CCC[C@@H](CN[C@@H](CNC)[C@H](C)CC)NCC1CCC(C(C)(C)C)CC1 (stereo partly specified)	127*	4	·	·	-1	·	89*
CSC1=C(C#N)C(c2ccccc2C)C(C#N)=C(N)N1 (stereo unspecified)	55*	·	-9	12	-13	-2	5
Cc1cc(N2CCN(Cc3cn(C)nc3-c3cccc(Cl)c3)CC2)cc(C)n1	71*	-17	4	5	-3	13	77*
O=C(COC(=O)C1=COCCO1)NCc1ccc(Cl)cc1Cl	66*	·	·	·	·	·	9
CCOc1ccc(CCNC(=O)CCc2nc(-c3ccc(C)cc3)no2)cc1OCC	63*	·	-15	4	-4	-5	45*
CC(C)Nc1nc(Nc2ccc(F)cc2)c2sccc2n1	5	·	·	·	·	·	·
Cc1cc(NC(=O)COC(=O)[C@H](Cc2ccccc2)NC(=O)c2ccco2)no1	14	·	·	·	·	·	·
O=C(Nc1ccncc1)C1CCCN(S(=O)(=O)c2cccc3cccnc23)C1 (stereo unspecified)	60*	-5	-5	4	8	6	41*
Cc1ccc(-n2cc(CNCCCn3cccn3)c(-c3cccc(C)c3)n2)cc1	52*	19	-8	·	-4	·	52*
CC(C)(Oc1ccc(Cl)cc1)C(=O)Nc1ccc2oc(-c3ccncc3)nc2c1	57*	47	25	37	5	-2	46*
